Among the data in ChEMBL document CHEMBL1152541, “Staurosporine tethered peptide ligands that target cAMP-dependent protein kinase (PKA): optimization and selectivity profiling” (Bioorg Med Chem, 2009) are Activity values, retold here.

*1 amine or outer side, *2 acyl side, *3 side chain or, on linkers, in order; H or OH if unused. Where a SMILES comes first, the peptide text is derived from it. Bridges are numbered along the chain shown (N, C = ends). [ ]: non-standard residue; d: D form. The star is where a group is joined. Staurosporine = CO[C@@H]1[C@H](N(C)*)C[C@H]2O[C@]1(C)n1c3ccccc3c3c4c(c5c6ccccc6n2c5c31)C(=O)NC4; Suc = O=C(CCC(=O)[*:2])[*:1]; Dap = NC[C@H](N)C(=O)O; βAla = NCCC(=O)O

Test [1] deals with Epidermal growth factor receptor (Homo sapiens), P00533 [L858R]. The experiment in a line: Binding affinity to human EGFR L858R mutant at 500 nM by cell-based competition binding assay relative to control in presence of DTT. In short, it runs like this: (§1)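 Commercial (Ambit) competitive kinase-binding panel of 90 kinases measured the binding profile. Run under reducing conditions of 7.5 mM DTT. Binding is expressed relative to control.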

In test [2] the target is Mitogen-activated protein kinase 3 (Homo sapiens) (UniProt P27361). Put plainly: Binding affinity to human ERK1 at 500 nM by cell-based competition binding assay relative to control in presence of DTT. In short, it runs like this:
as §1

Test [3] addresses Proto-oncogene tyrosine-protein kinase receptor Ret (Homo sapiens) (UniProt P07949). The experiment in a line: Binding affinity to human RET at 500 nM by cell-based competition binding assay relative to control in presence of DTT.
The target in test [4] is High affinity nerve growth factor receptor (Homo sapiens) (UniProt P04629). Put plainly: Binding affinity to human TRKA at 500 nM by cell-based competition binding assay relative to control in presence of DTT.
Sequence of High affinity nerve growth factor receptor (Homo sapiens) (P04629 33-796 limits assumed): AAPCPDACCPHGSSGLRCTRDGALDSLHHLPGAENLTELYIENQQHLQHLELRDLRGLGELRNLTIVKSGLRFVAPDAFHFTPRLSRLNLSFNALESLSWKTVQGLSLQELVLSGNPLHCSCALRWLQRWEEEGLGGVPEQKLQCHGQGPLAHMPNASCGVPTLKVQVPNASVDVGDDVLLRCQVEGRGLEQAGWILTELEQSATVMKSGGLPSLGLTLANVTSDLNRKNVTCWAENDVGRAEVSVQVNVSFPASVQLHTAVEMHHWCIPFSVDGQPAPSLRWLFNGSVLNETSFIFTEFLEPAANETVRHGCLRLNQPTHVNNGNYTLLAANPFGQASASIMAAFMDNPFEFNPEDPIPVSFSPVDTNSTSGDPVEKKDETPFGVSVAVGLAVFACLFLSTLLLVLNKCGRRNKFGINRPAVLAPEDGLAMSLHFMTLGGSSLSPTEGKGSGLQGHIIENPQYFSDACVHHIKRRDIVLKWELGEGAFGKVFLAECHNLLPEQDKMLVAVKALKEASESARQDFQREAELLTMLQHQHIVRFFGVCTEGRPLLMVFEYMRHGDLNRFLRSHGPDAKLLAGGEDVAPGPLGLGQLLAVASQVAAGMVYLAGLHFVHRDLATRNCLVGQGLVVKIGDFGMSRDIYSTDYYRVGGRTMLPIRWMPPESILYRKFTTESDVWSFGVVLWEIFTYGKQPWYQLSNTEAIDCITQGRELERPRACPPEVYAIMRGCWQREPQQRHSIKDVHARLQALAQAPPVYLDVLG
Test [5] deals with T1, Tyrosine-protein kinase ZAP-70 (Homo sapiens) (UniProt P43403).
T1 sequence (whole entry): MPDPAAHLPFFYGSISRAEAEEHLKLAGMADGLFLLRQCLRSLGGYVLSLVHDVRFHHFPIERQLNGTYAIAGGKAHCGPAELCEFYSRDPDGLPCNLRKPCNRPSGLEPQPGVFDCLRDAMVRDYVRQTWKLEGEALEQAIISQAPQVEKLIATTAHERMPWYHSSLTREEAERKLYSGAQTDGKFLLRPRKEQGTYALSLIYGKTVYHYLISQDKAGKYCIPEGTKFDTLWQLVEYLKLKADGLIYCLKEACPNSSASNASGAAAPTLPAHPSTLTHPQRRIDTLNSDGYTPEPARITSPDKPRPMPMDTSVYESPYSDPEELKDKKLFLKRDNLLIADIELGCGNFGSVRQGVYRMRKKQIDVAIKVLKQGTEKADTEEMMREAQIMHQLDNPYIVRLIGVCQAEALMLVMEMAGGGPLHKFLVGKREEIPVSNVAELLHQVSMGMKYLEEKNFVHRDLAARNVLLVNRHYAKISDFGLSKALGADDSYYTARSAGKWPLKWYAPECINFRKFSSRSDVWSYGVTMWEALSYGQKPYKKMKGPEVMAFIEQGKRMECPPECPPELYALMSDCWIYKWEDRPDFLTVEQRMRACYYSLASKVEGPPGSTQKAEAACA
The experiment in a line: Binding affinity to human ZAP70 at 500 nM by cell-based competition binding assay relative to control in presence of DTT.

In test [6] the test system is Tyrosine-protein kinase ABL1 (Homo sapiens), P00519 [E255K]. The experiment in a line: Binding affinity to human ABL1 E255K mutant at 500 nM by cell-based competition binding assay relative to control in presence of DTT. In short, it runs like this: (§2)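 Kinase binding profiling ran on a commercial (Ambit) competitive binding screen against a panel of 90 kinases. The screen used reducing conditions with 7.5 mM DTT. To withstand the DTT, the bivalent ligand was tested as its amide isostere, with the disulfide replaced. A staurosporine derivative carrying a 3 β-alanine linker was run as the reference compound.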
Sequence of Tyrosine-protein kinase ABL1 (Homo sapiens), P00519 [E255K] (P00519 whole entry E255K): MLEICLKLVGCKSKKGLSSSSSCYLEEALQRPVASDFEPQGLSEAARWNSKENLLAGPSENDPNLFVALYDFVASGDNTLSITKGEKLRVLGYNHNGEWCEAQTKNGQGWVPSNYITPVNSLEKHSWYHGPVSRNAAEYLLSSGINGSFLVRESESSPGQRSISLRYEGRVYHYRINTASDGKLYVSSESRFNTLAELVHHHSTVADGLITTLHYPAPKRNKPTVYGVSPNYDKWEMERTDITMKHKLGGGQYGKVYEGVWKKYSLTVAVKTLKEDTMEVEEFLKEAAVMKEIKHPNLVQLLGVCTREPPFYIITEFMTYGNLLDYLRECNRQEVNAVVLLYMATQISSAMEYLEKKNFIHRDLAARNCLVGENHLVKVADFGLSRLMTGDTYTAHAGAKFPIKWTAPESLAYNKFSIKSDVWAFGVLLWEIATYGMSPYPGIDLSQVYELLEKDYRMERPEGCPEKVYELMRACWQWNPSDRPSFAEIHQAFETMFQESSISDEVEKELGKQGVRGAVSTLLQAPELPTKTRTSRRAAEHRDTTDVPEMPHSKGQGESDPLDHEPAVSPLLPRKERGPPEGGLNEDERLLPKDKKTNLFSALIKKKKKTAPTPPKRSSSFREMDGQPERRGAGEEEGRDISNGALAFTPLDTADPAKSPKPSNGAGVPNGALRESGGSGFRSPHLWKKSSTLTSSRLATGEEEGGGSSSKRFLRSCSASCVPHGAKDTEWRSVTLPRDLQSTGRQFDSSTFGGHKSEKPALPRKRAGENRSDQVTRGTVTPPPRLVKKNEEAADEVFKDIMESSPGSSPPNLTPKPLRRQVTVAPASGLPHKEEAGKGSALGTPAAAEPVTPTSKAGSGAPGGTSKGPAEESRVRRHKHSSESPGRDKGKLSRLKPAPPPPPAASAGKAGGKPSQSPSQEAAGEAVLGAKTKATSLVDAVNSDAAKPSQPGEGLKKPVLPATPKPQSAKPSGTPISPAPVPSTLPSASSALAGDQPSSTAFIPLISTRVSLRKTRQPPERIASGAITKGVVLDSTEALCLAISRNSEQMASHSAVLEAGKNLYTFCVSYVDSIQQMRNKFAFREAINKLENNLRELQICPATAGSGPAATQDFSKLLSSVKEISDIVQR

Test [7] deals with T2, Aurora kinase A (Homo sapiens) (UniProt O14965).
T2 sequence (whole entry): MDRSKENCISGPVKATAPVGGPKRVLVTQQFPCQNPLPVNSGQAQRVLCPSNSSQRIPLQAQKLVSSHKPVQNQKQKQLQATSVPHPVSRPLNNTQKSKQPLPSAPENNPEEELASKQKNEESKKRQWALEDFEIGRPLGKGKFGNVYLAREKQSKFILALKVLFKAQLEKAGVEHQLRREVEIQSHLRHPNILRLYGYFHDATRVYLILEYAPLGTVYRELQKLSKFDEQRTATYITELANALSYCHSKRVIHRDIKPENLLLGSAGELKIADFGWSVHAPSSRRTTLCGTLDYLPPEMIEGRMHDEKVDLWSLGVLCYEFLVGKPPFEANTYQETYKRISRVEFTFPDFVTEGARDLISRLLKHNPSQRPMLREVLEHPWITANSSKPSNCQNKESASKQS
The experiment in a line: Binding affinity to human aurora kinase A at 500 nM by cell-based competition binding assay relative to control in presence of DTT.

The target of test [8] is Insulin receptor (Homo sapiens) (UniProt P06213). The experiment in a line: Binding affinity to human INSR at 500 nM by cell-based competition binding assay relative to control in presence of DTT. In short, it runs like this:
(§3)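 Competition binding screen (Ambit) across a panel of 90 kinases, scoring test ligand displacement of each kinase's binding relative to control. The screen ran under reducing conditions with 7.5 mM DTT.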

The target in test [9] is Serine/threonine-protein kinase PAK 2 (Homo sapiens) (UniProt Q13177). The experiment in a line: Binding affinity to human PAK2 at 500 nM by cell-based competition binding assay relative to control in presence of DTT.
Sequence of Serine/threonine-protein kinase PAK 2 (Homo sapiens) (Q13177 whole entry): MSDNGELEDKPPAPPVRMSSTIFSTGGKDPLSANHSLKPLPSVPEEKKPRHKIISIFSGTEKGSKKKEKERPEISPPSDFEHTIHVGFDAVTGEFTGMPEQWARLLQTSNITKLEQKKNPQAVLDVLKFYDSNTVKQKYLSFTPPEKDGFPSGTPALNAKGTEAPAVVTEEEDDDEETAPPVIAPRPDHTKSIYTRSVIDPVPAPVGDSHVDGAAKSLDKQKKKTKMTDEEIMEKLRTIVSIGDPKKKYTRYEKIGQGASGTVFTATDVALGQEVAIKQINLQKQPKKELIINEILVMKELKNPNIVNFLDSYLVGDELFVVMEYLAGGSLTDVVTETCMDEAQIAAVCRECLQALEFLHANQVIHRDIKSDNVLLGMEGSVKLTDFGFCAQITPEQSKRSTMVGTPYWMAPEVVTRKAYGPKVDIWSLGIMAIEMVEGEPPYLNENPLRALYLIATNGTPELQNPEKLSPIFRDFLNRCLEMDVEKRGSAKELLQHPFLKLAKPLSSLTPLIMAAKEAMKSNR
Test [10] concerns the target Mitogen-activated protein kinase 11 (Homo sapiens) (UniProt Q15759). The experiment in a line: Binding affinity to human p38beta at 200 nM by cell-based competition binding assay relative to control in presence of DTT.
The target in test [11] is Atypical kinase COQ8A, mitochondrial (Homo sapiens) (UniProt Q8NI60). Put plainly: Binding affinity to human ADCK3 at 200 nM by cell-based competition binding assay relative to control in presence of DTT. Summed up: as §2
Sequence of Atypical kinase COQ8A, mitochondrial (Homo sapiens) (Q8NI60 163-647 limits assumed): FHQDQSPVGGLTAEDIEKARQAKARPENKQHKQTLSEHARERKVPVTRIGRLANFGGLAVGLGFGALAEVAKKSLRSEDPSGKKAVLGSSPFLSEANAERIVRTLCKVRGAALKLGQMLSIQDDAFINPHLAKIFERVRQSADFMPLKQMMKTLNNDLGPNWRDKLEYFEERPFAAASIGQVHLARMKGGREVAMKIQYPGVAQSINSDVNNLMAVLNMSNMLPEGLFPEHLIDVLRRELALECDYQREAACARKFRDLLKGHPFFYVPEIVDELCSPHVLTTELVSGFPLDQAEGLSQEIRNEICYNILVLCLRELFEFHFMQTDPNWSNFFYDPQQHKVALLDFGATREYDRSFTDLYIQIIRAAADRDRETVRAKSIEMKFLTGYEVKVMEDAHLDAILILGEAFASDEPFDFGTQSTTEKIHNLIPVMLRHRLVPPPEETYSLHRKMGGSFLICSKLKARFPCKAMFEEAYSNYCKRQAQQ
In test [12] the target is Cyclin-dependent kinase 2 (Homo sapiens) (UniProt P24941). The experiment in a line: Binding affinity to human CDK2 at 200 nM by cell-based competition binding assay relative to control in presence of DTT. In short, it runs like this:
as §2

For test [13], the target named is Serine/threonine-protein kinase PLK3 (Homo sapiens) (UniProt Q9H4B4). The experiment in a line: Binding affinity to human PLK3 at 200 nM by cell-based competition binding assay relative to control in presence of DTT.
Sequence of Serine/threonine-protein kinase PLK3 (Homo sapiens) (Q9H4B4 whole entry, looked up): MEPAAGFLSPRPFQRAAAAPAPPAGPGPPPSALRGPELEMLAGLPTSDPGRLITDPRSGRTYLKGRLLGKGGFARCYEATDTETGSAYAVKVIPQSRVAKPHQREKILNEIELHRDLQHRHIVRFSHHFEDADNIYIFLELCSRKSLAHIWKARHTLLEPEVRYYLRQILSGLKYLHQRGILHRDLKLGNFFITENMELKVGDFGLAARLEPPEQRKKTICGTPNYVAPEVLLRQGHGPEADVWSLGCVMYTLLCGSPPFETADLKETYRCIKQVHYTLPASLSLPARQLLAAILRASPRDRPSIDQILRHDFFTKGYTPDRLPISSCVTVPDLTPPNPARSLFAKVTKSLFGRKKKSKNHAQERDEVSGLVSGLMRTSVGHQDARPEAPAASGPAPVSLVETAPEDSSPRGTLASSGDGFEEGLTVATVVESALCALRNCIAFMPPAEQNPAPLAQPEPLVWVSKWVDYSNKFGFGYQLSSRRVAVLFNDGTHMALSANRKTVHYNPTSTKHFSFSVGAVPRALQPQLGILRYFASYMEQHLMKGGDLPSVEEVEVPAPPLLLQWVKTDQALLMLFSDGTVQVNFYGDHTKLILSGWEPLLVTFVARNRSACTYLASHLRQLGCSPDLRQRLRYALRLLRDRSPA
For test [14], the target named is RAF proto-oncogene serine/threonine-protein kinase (Homo sapiens) (UniProt P04049). Put plainly: Binding affinity to human RAF1 at 200 nM by cell-based competition binding assay relative to control in presence of DTT.
Test [15] addresses Dual specificity tyrosine-phosphorylation-regulated kinase 1B (Homo sapiens) (UniProt Q9Y463). Put plainly: Binding affinity to human DYRK1B at 50 nM by cell-based competition binding assay relative to control in presence of DTT. Summed up:
as §1

In test [16] the test system is Mast/stem cell growth factor receptor Kit (Homo sapiens), P10721 [D816V]. Put plainly: Binding affinity to human KIT D816V mutant at 50 nM by cell-based competition binding assay relative to control in presence of DTT. In short, it runs like this: as §3
Test [17] deals with Platelet-derived growth factor receptor alpha (Homo sapiens) (UniProt P16234). The experiment in a line: Binding affinity to human PDGFRalpha at 50 nM by cell-based competition binding assay relative to control in presence of DTT.
Test [18] deals with Focal adhesion kinase 1 (Homo sapiens) (UniProt Q05397). Put plainly: Binding affinity to human PTK2 at 50 nM by cell-based competition binding assay relative to control in presence of DTT.
Test [19] concerns the target Mitogen-activated protein kinase 8 (Homo sapiens) (UniProt P45983). Put plainly: Binding affinity to human JNK1 at 50 nM by cell-based competition binding assay relative to control in presence of DTT. In short, it runs like this: as §3

Sequence of Dual specificity tyrosine-phosphorylation-regulated kinase 1B (Homo sapiens) (Q9Y463 whole entry, looked up): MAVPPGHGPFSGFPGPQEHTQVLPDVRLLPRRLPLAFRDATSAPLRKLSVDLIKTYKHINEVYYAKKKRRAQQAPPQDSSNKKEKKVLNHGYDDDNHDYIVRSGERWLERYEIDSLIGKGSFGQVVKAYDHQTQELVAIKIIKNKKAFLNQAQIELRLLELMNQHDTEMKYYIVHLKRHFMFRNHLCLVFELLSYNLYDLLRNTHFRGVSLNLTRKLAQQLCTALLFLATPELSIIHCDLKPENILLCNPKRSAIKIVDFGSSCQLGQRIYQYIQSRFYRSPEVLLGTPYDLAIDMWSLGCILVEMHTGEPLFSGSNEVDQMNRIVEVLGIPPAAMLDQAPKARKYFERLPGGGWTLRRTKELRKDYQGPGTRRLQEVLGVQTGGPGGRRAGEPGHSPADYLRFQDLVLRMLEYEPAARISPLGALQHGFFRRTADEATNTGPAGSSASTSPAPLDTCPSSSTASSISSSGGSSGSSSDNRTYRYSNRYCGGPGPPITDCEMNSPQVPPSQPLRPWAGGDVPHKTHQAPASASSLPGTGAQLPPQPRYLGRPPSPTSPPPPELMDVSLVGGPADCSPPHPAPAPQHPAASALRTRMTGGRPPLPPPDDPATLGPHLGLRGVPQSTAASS
Sequence of Mitogen-activated protein kinase 3 (Homo sapiens) (P27361 whole entry): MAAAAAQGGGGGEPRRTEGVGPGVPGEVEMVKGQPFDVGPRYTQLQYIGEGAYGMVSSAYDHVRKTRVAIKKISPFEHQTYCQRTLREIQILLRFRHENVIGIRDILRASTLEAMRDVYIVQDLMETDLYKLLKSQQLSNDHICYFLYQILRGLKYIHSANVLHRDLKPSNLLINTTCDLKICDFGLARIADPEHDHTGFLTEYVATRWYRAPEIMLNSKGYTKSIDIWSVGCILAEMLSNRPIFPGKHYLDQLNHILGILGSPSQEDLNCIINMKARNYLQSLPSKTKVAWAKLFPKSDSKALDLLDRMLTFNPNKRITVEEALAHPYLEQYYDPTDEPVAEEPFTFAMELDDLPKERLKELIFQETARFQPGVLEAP
Sequence of Mitogen-activated protein kinase 11 (Homo sapiens) (Q15759 whole entry): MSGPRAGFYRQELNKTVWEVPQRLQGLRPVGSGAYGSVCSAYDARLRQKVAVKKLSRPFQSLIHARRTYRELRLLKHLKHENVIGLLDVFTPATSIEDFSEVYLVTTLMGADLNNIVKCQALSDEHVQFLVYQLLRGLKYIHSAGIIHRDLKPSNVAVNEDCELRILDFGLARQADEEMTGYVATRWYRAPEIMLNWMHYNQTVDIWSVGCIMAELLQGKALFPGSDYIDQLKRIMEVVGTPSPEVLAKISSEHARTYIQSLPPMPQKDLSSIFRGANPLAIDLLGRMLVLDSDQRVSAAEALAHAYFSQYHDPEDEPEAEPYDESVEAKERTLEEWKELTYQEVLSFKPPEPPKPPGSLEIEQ

Consider `CO[C@@H]1[C@H](N(C)C(=O)CCC(=O)NCCC(=O)NCCC(=O)NCCC(N)=O)C[C@H]2O[C@]1(C)n1c3ccccc3c3c4c(c5c6ccccc6n2c5c31)C(=O)NC4`, for which the Activity in test [1] was determined as 53%; in test [2], 100%; in test [3] it was 5.6%; in test [4], 13%; in test [5], 2.2%; in test [6], 92%. Also, the Activity in [7] was determined as 4.2%; in [8], 55%; in test [9] it was 14%.

With `CO[C@@H]1[C@H](N(C)C(=O)CCC(=O)NCCC(=O)NCCC(=O)NCCC(=O)NCCC(=O)NCCC(=O)NCCC(=O)NCCC(=O)N[C@H]2CSSC[C@@H](C(=O)NCC(N)=O)NC(=O)CNC(=O)[C@H](Cc3ccccc3)NC(=O)[C@H](C(C)C)NC(=O)[C@H](CCCNC(=N)N)NC(=O)[C@H](Cc3ccccc3)NC(=O)[C@H](C(C)C)NC2=O)C[C@H]2O[C@]1(C)n1c3ccccc3c3c4c(c5c6ccccc6n2c5c31)C(=O)NC4` ({Staurosporine-Suc-βAla-βAla-βAla-βAla-βAla-βAla-βAla}-CVFRVFGCG-NH2; disulfide 1-8), the Activity in test [10] was 100%; in test [11], 96%; in test [12], 100%; in [13], 100%; in [14] it was 89%.

On to `CO[C@@H]1[C@H](N(C)C(=O)CCC(=O)NCCC(=O)NCCC(=O)NCCC(=O)NCCC(=O)NCCC(=O)NCCC(=O)NCCC(=O)N[C@H]2CNC(=O)C[C@@H](C(N)=O)NC(=O)CNC(=O)[C@H](Cc3ccccc3)NC(=O)[C@H](C(C)C)NC(=O)[C@H](CCCNC(=N)N)NC(=O)[C@H](Cc3ccccc3)NC(=O)[C@H](C(C)C)NC2=O)C[C@H]2O[C@]1(C)n1c3ccccc3c3c4c(c5c6ccccc6n2c5c31)C(=O)NC4` ({Staurosporine-Suc-βAla-βAla-βAla-βAla-βAla-βAla-βAla}-[Dap]VFRVFGD-NH2; lactam 1-8), for which the Activity turned out to be 79% in test [15]; 6.5% in test [16]; 100% in test [17]; 100% in test [18]; 100% in [19].
